For this data set, the system named is MS2 coat protein. Nature of the data set: apparent Kd, MS2 coat protein; higher = weaker binding; RNA-MaP array; FMN 200 µM where present. A digest of the protocol: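 Stalled E. coli RNA polymerase transcribed each design on Illumina sequencing-chip clusters. The clusters were titrated with SNAP-549-labelled MS2 coat protein, starting at 0.7 or 1.5 nM and doubling up to 3 µM, first without ligand and then with constant ligand, in 100 mM Tris-HCl pH 7.5, 80 mM KCl, 4 mM MgCl2, BSA, DTT, yeast tRNA and Tween-20. Green signal was normalised to red-channel RNA signal and to the control-cluster median Fmax. The apparent Kd is the median of filtered binding-curve fits made for each cluster.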

The mark [1] stands for this setting: designed as: OFF switch for flavin mononucleotide, no ligand.
The mark [2] stands for this setting: ligand present: flavin mononucleotide, designed as: OFF switch for flavin mononucleotide.
The mark [3] stands for this setting: designed as: ON switch for flavin mononucleotide, no ligand.
[4] abbreviates: ligand present: flavin mononucleotide, designed as: ON switch for flavin mononucleotide.

The values below come from the EternaBench riboswitch data.

What is called apparent Kd is the concentration giving half-maximal binding under the conditions of the assay.

On to “GUUGUGUGAGGAUAUGCCUGGCCGUGUGGCCGGAUUGGGUGGCAGAAGGUACAUGAGGAUCACCCAUGUACGGG”, for which the “apparent Kd” value under setting [1] was determined as 90.6 nM and the “apparent Kd” value under setting [2] was 70 nM.
Taken in the same sequence, the figures for “GGAAUAAAUGCAGGAUAUACGUGGAAAGCCCUCAACAUGAGGAUCACCCAUGUAGAAGGGCAUCUCCCGACCGAAGCGGAUCUC” were 4.41 nM and 4.82 nM.
Consider “UUUUAACAUGAGGAUCACCCAUGUGAGGAUAUCGAAAUUUAUAUUAAUAUUAAUUUAACGAGAAGGCACAUUUU”, for which the “apparent Kd” value runs as follows: under setting [1], 101 nM; under setting [2], 93.7 nM.
Regarding “GUAGCAUAUGAUUUACAUGAGGAUCACCCAUGUAUCUUGGGUAAGGAUAUUGAUGUUAUGUUAAUCAAGAAGGUACUAUGCUAC”, the “apparent Kd” value worked out at 50.5 nM under setting [3] and 8.66 nM under setting [4].
For “CGAAGAGGAAGUGAAAGGCGGGACAGAAGGGCACCGGGUCAGCGUCACAUGAGGAUCACCCAUGUGCAGGAUAUGUCGACCCAC”, the “apparent Kd” value runs as follows: under setting [1], 6.54 nM; under setting [2], 30.4 nM.
With “UAAUCGUUGCAGAAGGUUAUUUUUUUAACAAGUCUCUUAACAUGAGGAUCACCCAUGUUUUUGAUGAAGGAUAUGCAACGGUAG”, the “apparent Kd” value under setting [1] came to 5.89 nM and the “apparent Kd” value under setting [2] is 6.15 nM.
Taken in the same sequence, the figures for “UGAUCUAUGUAGAAGGCCCAUAUCUAUAUUUAGGGAGGAUAUACAUGAGGAUCACCCAUGUAUAGAGCGGGUGGACCCGUCACU” were 74.1 nM and 185 nM.
Taken in the same sequence, the figures for “AAUAACAGAGGAUAUACUAUUUUAUGUGUUUGUUAUUUUAAACAUGAGGAUCACCCAUGUAGAAGGCUGAUUAA” were 42 nM and 44.6 nM.
The corresponding values for “CGUAAGCAAGGAUAUACAUGAGGAUCACCCAUGUAGCUUUGCUUCGUGGGCACAACAUGUAGAAGGUGCGAAAA” are 15.3 nM and 13.3 nM.
Turning to “GGUUGACAAAGUCAACCUUAACGAACAUGAGGAUCACCCAUGUAGGAUAUGCUACUCAAAGAGUAGCAGAAGGACAUGUGUCUU”, the “apparent Kd” value under setting [1] came to 30 nM and the “apparent Kd” value under setting [2] is 169 nM.
In the case of “GAGUAGUUGAUAGGAUAUUGAUUGUUAUAGGAUCAAGAAGGAUCUAACAUGAGGAUCACCCAUGUAGGACUAUUCCUGUGUAUC”, the “apparent Kd” value is 22.1 nM under setting [3] and 19.2 nM under setting [4].
The corresponding values for “AGUUCCUCCGCAGGAUAUGUGCUCUUUAUCACAUGAGGAUCACCCAUGUCAGCCUAAACGGCGAGACAGAAGGGUGGUGGUGCC” are 172 nM and 177 nM.
Regarding “UGAUAGGACAGAGGAUAUACGGCUAGGAGAUACUAGCUACUAUUCCUCACAUGAGGAUCACCCAUGUAGAAGGCUGUCCUAUCU”, the “apparent Kd” value runs as follows: under setting [1], 16.9 nM; under setting [2], 148 nM.
Taken in the same sequence, the figures for “ACCUUCAAAGGAUAUGCGACUGGACGCCUUGCCAUGUAUAGACAUGAGGAUCACCCAUGUAGAAGGUUGGAGGA” were 30.7 nM and 47.7 nM.
For “GGCUUGCAGCUAGGAUAUGGGCGAUCACAUGAGGAUCACCCAUGUCAACAUCAAAACAAGAUUAACCAGAAGGAGCCGCGGGUU”, the “apparent Kd” value reads like this: under setting [3], 50.6 nM; under setting [4], 153 nM.
With “UCGUGUUAUACAGGAUAUGUUUAGGUAUAAUCAUUCAGUUAUUAAUUAAUGACAGAAGGGUAAACAUGAGGAUCACCCAUGUCA”, the “apparent Kd” value runs as follows: under setting [1], 179 nM; under setting [2], 121 nM.
The corresponding values for “UAAAUACAUGAGGAUCACCCAUGUGAGGAUAUCCGAUGAUUCGGAGAAAGGACCCGUUGGAGAAGGCAUAGGGC” are 27.1 nM and 21 nM.
Taken in the same sequence, the figures for “ACAUUGUAUGUGAGGAUAUCGAUGGGAUGGGUUGUCGAGAAGGCACAUGAGGAUCACCCAUGUGGGAAACAGCA” were 39.5 nM and 170 nM.
The corresponding values for “UAUAUAUAGGCAGGAUAUACAUGUAUAUAUAAUUUUUUAUAUAUUAUUACAUGAGGAUCACCCAUGUAGAAGGGCCAUAUUAUA” are 34.8 nM and 51 nM.
On to “GCCAUGUCAGGAUAUAAGCUGUUGCCGAACGGUCAACACAAUUAGAAGGGACAUGAGGAUCACCCAUGUCCGAG”, for which the “apparent Kd” value is, setting by setting: under setting [1], 18.5 nM; under setting [2], 20.3 nM.
For the sequence “GACUGGCAGCUAGGAUAUGGGCGAUCACAUGAGGAUCACCCAUGUCAACAUCAAAACAAGAUUAACCAGAAGGAGCCGCGGGCU”, the “apparent Kd” value under setting [3] turned out to be 17.3 nM and the “apparent Kd” value under setting [4] came out at 49.7 nM.
Regarding “AAUGGCCAAGGAUAUGAGACCUAAAACAUGAGGAUCACCCAUGUGGACUCAGCCGCGUGGUCAGAAGGUGGAACCA”, the “apparent Kd” value under setting [1] was found to be 13.8 nM and the “apparent Kd” value under setting [2] was 14.8 nM.
With “CGAGACCUCACAGGAUAUGCUGGACUUUGUCCAGCAGAAGGGUGAAAACAUGAGGAUCACCCAUGUAUGGUCUCCAAAUUUAAU”, the “apparent Kd” value came out at 176 nM under setting [3] and 13.9 nM under setting [4].
On to “GCCUCACAUGAGGAUCACCCAUGUCAGGAUAUGGACUCGAGGGUCUUGGAAGACUGGGCCAGAAGGGACUAUGG”, for which the “apparent Kd” value was found to be 57 nM under setting [1] and 83 nM under setting [2].
As for “UUCAAUCACAUAGGAUAUAGAAUAUUAUUUUUUUACAUGAGGAUCACCCAUGUUUUAUUGGGUUUCUAGAAGGAUGAGUUAUUA”, the “apparent Kd” value is, setting by setting: under setting [3], 451 nM; under setting [4], 289 nM.
Take “AGUAUGAUCCAGAAGGACAUAUGACCAAGACGAAACAUGAGGAUCACCCAUGUAGGAUAUGGAUCAUACAGGAUCGUGAGAUCA”: the “apparent Kd” value under setting [1] came to 6.14 nM and the “apparent Kd” value under setting [2] is 12 nM.
The corresponding values for “AGGCGUAAGACAGGAUAUAGGCAGCGGGCUGGAAACGAAUACAAAGACAUGAGGAUCACCCAUGUCUAGAAGGGUCGUGGCGGG” are 9.05 nM and 9.88 nM.
Turning to “AAAAAAAAAAGAGAGGAUAUCCAAAAAAAAACAUGAGGAUCACCCAUGUAAAAAAAAAAAAAAUGGGAGAAGGCUCAAAAAAAAAA”, the “apparent Kd” value came to 89.7 nM under setting [3] and 23.2 nM under setting [4].
Consider “GGGCGUGAAGGAUAUACAUGAGGAUCACCCAUGUGGGAGGAGAAUGGUGAGGAGGCUGGUAGAAGGUCAGGAGG”, for which the “apparent Kd” value was 47.9 nM under setting [1] and 45.8 nM under setting [2].
Taken in the same sequence, the figures for “UUCAUGUGAGGAUAUCAGUAGUAAAAAAAUAAAAUUACUACUGAGAAGGCACAUGAGGAUCACCCAUGUGUCUC” were 22.1 nM and 26.6 nM.
Take “CUAAAUCAUGUAGGAUAUGCAUGGCGAAGCUACGCAGAAGGACAUGAGGAUCACCCAUGUCUCUCCGUCUGCAUACAGACGGAG”: the “apparent Kd” value runs as follows: under setting [1], 20.1 nM; under setting [2], 123 nM.
Take “AGAGAAUACUCAGGAUAUCUGAAUAGAAAGAGAAGAGAAGGGAGACAUGAGGAUCACCCAUGUGAAGUCUUGAGACUACAUGGU”: the “apparent Kd” value is, setting by setting: under setting [1], 366 nM; under setting [2], 426 nM.
For “AAUUAACUCACAGGAUAUAGCAGAGGUCGCGUAAACUUACAGGCGACGAGGCUAGAAGGGUGACCACAUGAGGAUCACCCAUGU”, the “apparent Kd” value was 648 nM under setting [3] and 98.8 nM under setting [4].
The corresponding values for “GUAGCUCCUGACAUGAGGAUCACCCAUGUUCACUUAUUAAAUCAGGAUAUCCUCUCGAAACGAGAGGAGAAGGGAUAAGCUACU” are 7.84 nM and 7.36 nM.
Taken in the same sequence, the figures for “AAGCGAGGGACAGGAUAUGCGGCAAAACUCGCCGCAGAAGGGUCGACAUGAGGAUCACCCAUGUCCUUACGCUCCAAGUAGAGG” were 213 nM and 359 nM.
With “GUCUCACAUGAGGAUCACCCAUGUGAGGAUAUGGAUUCGCUGGCCGUAGCCAGUGGAUCCAGAAGGCGCAUGAU”, the “apparent Kd” value is, setting by setting: under setting [1], 20.5 nM; under setting [2], 22 nM.
